Assay results from ChEMBL document CHEMBL1140068, “Computer based design, synthesis and biological evaluation of novel indole derivatives as HCV NS3-4A serine protease inhibitors” (Bioorg Med Chem, 2008).
≈ marks a conversion by molar mass, not a printed value.

Legend:
[1] = test system: Hepacivirus hominis; experiment: Inhibition of HCV NS3 protease at 50 ug/ml
How it was run: (§1)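 Competitive displacement binding assay against HCV NS3-4A protease using the fluorogenic peptide substrate Ac-Asp-Glu-Asp(EDANS)-Glu-Glu-Abu-ψ. Fluorescence intensity was read, and percent inhibition was calculated from it.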

[2] = Inhibition of HCV NS3 protease; set-up: species or system Hepacivirus hominis; how it was run: as §1
[3] = test system: Hepacivirus hominis; experiment: Inhibition of HCV NS3 protease at 100 ug/ml; how it was run: as §1
[4] = test system: Hepacivirus hominis; experiment: Inhibition of HCV NS3 protease at 10 ug/ml; how it was run: as §1

`COc1ccc(C(CC(=O)CCC(=O)N[C@@H](Cc2c[nH]c3ccccc23)C(=O)O)c2c[nH]c3ccc(Br)cc23)cc1` (mixture of isomers) gave an inhibition [1] of 54.8%, an IC50 [2] of 44.1 µg/mL and an inhibition [3] of 72.6%.
With `O=C(CCC(=O)N[C@@H](Cc1ccc(O)cc1)C(=O)O)CC(c1ccc(C(F)(F)F)cc1)c1c[nH]c2ccc(Br)cc12` (stereo partly specified) the inhibition [1] was 54%, the IC50 [2] was 39.2 µg/mL (≈ 62.1 µM) and the inhibition [4] was 19.1%. For the same compound, the inhibition [3] was 82.9%.
In the case of `COc1ccc2[nH]cc(C(CC(=O)CCC(=O)N[C@@H](Cc3c[nH]cn3)C(=O)O)c3ccc(C(F)(F)F)cc3)c2c1` (mixture of isomers), the inhibition [1] is reported as 62.5%, the IC50 [2] is reported as 30.5 µg/mL and the inhibition [4] is reported as 23.5%. It also gave an inhibition [3] of 77.6%.
For `COc1ccc2[nH]cc(C(CC(=O)CCC(=O)N[C@@H](Cc3ccc(O)cc3)C(=O)O)c3ccc(C(F)(F)F)cc3)c2c1` (mixture of isomers), the inhibition [1] was 57.1%, the IC50 [2] was 39 µg/mL and the inhibition [4] was 35.2%. The inhibition [3] was 84.3%.
In the case of `COc1ccc(C(CC(=O)CCC(=O)N[C@@H](Cc2c[nH]cn2)C(=O)O)c2c[nH]c3ccc(OC)cc23)cc1` (mixture of isomers), the inhibition [1] is reported as 59.2%, the IC50 [2] is reported as 31 µg/mL and the inhibition [4] is reported as 22.4%. The inhibition [3] was 75.7%.
Compound `COc1ccc(C(CC(=O)CCC(=O)N[C@@H](Cc2ccccc2)C(=O)O)c2c[nH]c3ccc(OC)cc23)cc1` (mixture of isomers) has an inhibition [1] of 84.4%, an IC50 [2] of 15 µg/mL and an inhibition [4] of 43.7%. The inhibition [3] was 85.7%.
With `COc1ccc(C(CC(=O)CCC(=O)N[C@@H](Cc2ccc(O)cc2)C(=O)O)c2c[nH]c3ccc(Br)cc23)cc1` (mixture of isomers) the inhibition [1] was 41.5%, the IC50 [2] was 63.3 µg/mL and the inhibition [3] was 68.7%.
Work on `COc1ccc(C(CC(=O)CCC(=O)N[C@@H](Cc2c[nH]c3ccccc23)C(=O)O)c2c[nH]c3ccc(OC)cc23)cc1` (mixture of isomers) yielded an inhibition [1] of 54.4%, an IC50 [2] of 44.8 µg/mL and an inhibition [3] of 67.4%.
`COc1ccc(C(CC(=O)CCC(=O)N[C@@H](Cc2ccc(O)cc2)C(=O)O)c2c[nH]c3ccc(OC)cc23)cc1` (mixture of isomers) showed an inhibition [1] of 69.9%, an IC50 [2] of 27.2 µg/mL and an inhibition [4] of 29.6%. It also gave an inhibition [3] of 78.8%.
For `COc1ccc([C@@H](CC(=O)CCC(=O)N[C@@H](Cc2ccccc2)C(=O)O)c2c[nH]c3ccc(OC)cc23)cc1`, the IC50 [2] was 36.5 µg/mL (≈ 69 µM).
For `COc1ccc2[nH]cc(C(CC(=O)CCC(=O)N[C@@H](Cc3c[nH]c4ccccc34)C(=O)O)c3ccc(C(F)(F)F)cc3)c2c1` (mixture of isomers), the inhibition [1] was 51.2%, the IC50 [2] was 47.9 µg/mL and the inhibition [3] was 76.9%.
Work on `COc1ccc2[nH]cc(C(CC(=O)CCC(=O)N[C@@H](Cc3ccccc3)C(=O)O)c3ccc(C(F)(F)F)cc3)c2c1` (mixture of isomers) yielded an inhibition [1] of 67.2%, an IC50 [2] of 13 µg/mL and an inhibition [4] of 48.5%. For the same compound, the inhibition [3] was 84.9%.
